{"data": "Measured values from different studies", "read-out": "metabolic stability", "host": "human", "note": "Each line is one published result; the experiments were not run side by side."}
{"Structure (SMILES)": "CC1(C)NC(=O)N(c2ccc(F)c(C(F)(F)F)c2F)C1=O", "sample": "liver microsomes", "endpoint": "microsomal CLint", "value": "< 7 µL/min/mg"}
{"Structure (SMILES)": "O=C1CCC(N2Cc3c(ccc4c3OCC43CCN(Cc4ccccc4)CC3)C2=O)C(=O)N1 (stereo not shown)", "sample": "liver microsomes", "tested at": "1 µM", "endpoint": "scaled CLint", "value": "20.9 mL/min/kg"}
{"Structure (SMILES)": "O=c1[nH]c2ccccc2n1C1CCN(CCCC(c2ccc(F)cc2)c2ccc(F)cc2)CC1", "sample": "liver microsomes", "tested at": "100 ng/mL", "endpoint": "microsomal CLint", "value": "3.4 µL/min/mg"}
{"Structure (SMILES)": "C[C@]12CC[C@H]3[C@@H](CCC4=CC(=O)CC[C@@]43C)[C@@H]1CC[C@@H]2O", "sample": "liver microsomes", "pH": "pH 7.4", "endpoint": "scaled CLint", "value": "125 mL/min/kg"}
{"Structure (SMILES)": "NCCOCC(=O)N1CCCC(C(=O)NCc2nc(-c3ccc(-c4ccc(F)cc4)cc3)cs2)C1 (stereo not shown)", "sample": "liver microsomes", "endpoint": "scaled CLint", "value": "< 4.3 mL/min/kg"}
{"Structure (SMILES)": "CC(C)CC(=O)OC[C@H]1O[C@@](C#N)(c2ccc3c(N)ncnn23)[C@H](O)[C@@H]1O", "sample": "hepatocytes", "endpoint": "hepatocyte CLint", "value": "> 318 µL/min/10⁶ cells"}
{"Structure (SMILES)": "Cc1[nH]c(C)c(S(=O)(=O)Nc2ccc(S(F)(F)(F)(F)F)c(Cl)c2)c1C(=O)N1CCC(F)(F)C1", "sample": "liver microsomes", "endpoint": "microsomal CLint", "value": "53.1 µL/min/mg"}
{"Structure (SMILES)": "CC1(C)NC(=O)N(c2cc(Cl)c(F)c(C(F)(F)F)c2)C1=O", "sample": "liver microsomes", "endpoint": "microsomal CLint", "value": "< 7 µL/min/mg"}
{"Structure (SMILES)": "Cc1[nH]c(C)c(S(=O)(=O)Nc2ccc(S(F)(F)(F)(F)F)cc2)c1C(=O)N1CCC(F)(F)C1", "sample": "liver microsomes", "endpoint": "microsomal CLint", "value": "26 µL/min/mg"}
{"Structure (SMILES)": "C[C@]12CC[C@H]3[C@@H](CCC4=CC(=O)CC[C@@]43C)[C@@H]1CC[C@@H]2O", "sample": "liver microsomes", "endpoint": "microsomal CLint", "value": "63.9 µL/min/mg"}
